# Assay outcomes from PubChem.
# T cruzi inh: T. cruzi replication inhibition; hit rate 1.4% among 300,000; inhibition, % (test concentration not listed); T. cruzi beta-gal in NIH3T3, luminescence, 90 h;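 active = mean inhibition across valid replicates above about 55%, limit read from the data; inconclusive = mean below that limit but half or more replicates reach it; inactive = mean below it, under half of replicates reach it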;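 note: signal also drops with host cell toxicity which is not excluded here; higher percent means less beta-gal luminescence so fewer parasites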
#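 Incubation – ≥90 h infection period, 3 h prior cell attachment · System – NIH/3T3 fibroblasts plus reporter T. cruzi · Doses – compound pinned at 50 nL/well, DMSO · Read-out basis – percent inhibition of parasite-derived β-gal signal · Signal – luminescent β-galactosidase signal after 60 min lysis · Also added – 5000 T. cruzi trypomastigotes/well · Medium – Low-serum DMEM with 2% FBS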
# DTT redox prof: compounds producing H2O2 with reducing agent – biochemical, NIH compound library profiling, artefact control for MLSCN library redox annotation, primary screen; DTT-dependent redox cycling H2O2, phenol red/HRP absorbance; 100% = 100 µM peroxide control, 0% = buffer; activation, % at 10 µM; hit rate 0.03% among 200,000; AID 878;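 active = activation of at least 50% relative to the plate's high and low controls in the primary single-dose screen; inactive = activation below 50%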;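 note: compound incubated with DTT at 0.8 mM final as the reducing agent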
# L major viab: inhibitors of Leishmania major promastigote growth; Leishmania major promastigotes, resazurin fluorescence viability; inhibition, % at 10 µM; hit rate 9% among 200,000; AID 1063; in the data active = inhibition above about 50%;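 note: promastigotes grown with compound for 44 hours at 28 °C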
# Lipid droplet: modulators of hepatic lipid droplet formation. inhibition, % at 6.5 µM. hit rate 0.4% among 240,000. AML12 mouse hepatocytes, oleate lipid droplets, BODIPY imaging;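 active = lipid droplet intensity inhibited by at least 50%, with more than 500 cells counted; inconclusive = wells with under 300 cells, treated as cytotoxic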
#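 System: AML12 hepatocytes (mouse). Probe or stimulus: oleic acid at 100 µM to induce lipid droplet formation. Times: overnight treatment with compound plus oleate. Detection: Image-based BODIPY and DAPI two-channel analysis. Evaluation: percent inhibition of filter-corrected integrated lipid droplet intensity per well.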
# MPTP inh: permeability transition pore inhibition; isolated mouse mitochondria, Ca2+ swelling absorbance, 30 min; inhibition, % at 10 µM; AID 602449; hit rate 1.4% among 360,000;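 active = inhibition of 50% or more, scaled per plate between neutral and stimulator controls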
# Hits are given with their value; - = inactive; ? = inconclusive; . = not tested or not shown. This excerpt belongs to a sample that is enriched for hits.
SMILES,T cruzi inh,DTT redox prof,L major viab,Lipid droplet,MPTP inh
Cc1cccc(C)c1NC(=O)C(C)c1ccc(-c2ccccc2)c(F)c1 (stereo unspecified),-,-,100,-,-
COc1cc(C(C)=O)ccc1OCC(=O)Nc1cc(S(=O)(=O)N2CCOCC2)ccc1N1CCCC1,.,.,.,.,-
CCN(CC)CCNC(=O)c1ccc(CS(=O)(=O)c2ccc(Br)cc2)o1,-,-,78.5,-,-
Cc1ccc(N2C(N)=C(C#N)C(c3ccsc3)C3=C2CC(C)(C)CC3=O)cc1 (stereo unspecified),-,-,72.5,.,-
O=[N+]([O-])c1ccccc1OCCCN1CCOCC1,-,-,-,.,-
COc1ccc(Nc2cc(C)c3ccccc3n2)cc1,-,-,83,-,-
N/C(COc1cc(Cl)cc(Cl)c1)=N\O,-,.,.,-,-
COc1ccc(C(C(=O)NC2CCCCC2)N(C(=O)CCl)c2cccc(Cl)c2)cc1 (stereo unspecified),-,-,100,?,-
CCc1nc2c(OCc3ccc(C(F)(F)F)cc3)cccn2c1N(C=O)Cc1ccc(OC)cc1,.,.,.,.,-
CC1CC(C)CN(CCOc2ccc(Cl)cc2Cl)C1 (stereo unspecified),-,-,96.9,-,-
COc1ccccc1C(=O)Nc1ccc(Cc2ccncc2)cc1,-,-,-,-,-
COC(=O)C(NC(=O)COc1ccccc1)(Nc1nc2c(s1)CCCC2)C(F)(F)F (stereo unspecified),-,-,65,-,-
NC(=O)c1ncn([C@@H]2O[C@H](CNCc3cccc(OC4CCCC4)c3)[C@@H](O)[C@H]2O)n1,.,.,.,.,-
CCOc1ccc(CN2CCN(CC(O)Cn3c4ccccc4c4ccccc43)CC2)cc1 (stereo unspecified),-,-,96,-,-
CN1CCCN(S(=O)(=O)c2ccc(Cl)c(Cl)c2)CC1,-,-,82,-,-
Nc1cc(Cl)ccc1Oc1ccccc1,-,-,-,.,-
CC12CCC(=O)N1C(C(=O)OCC(=O)Nc1ccc(C(F)(F)F)cc1)CS2 (stereo unspecified),.,.,.,.,-
COc1ccc(Nc2ccc(N3C(=O)CC(C)C3=O)cc2[N+](=O)[O-])cc1OC (stereo unspecified),-,-,-,-,-
C[C@@H]1CN([C@@H](C)CO)C(=O)CCCn2nncc2CO[C@@H]1CN(C)C(=O)c1ccncc1,.,.,.,.,-
Cc1cccc(NC(=O)CCN2CCCC(C)C2)c1 (stereo unspecified),-,.,.,-,-
CS(=O)(=O)c1ncc(Cl)c(C(=O)Nc2ccc(OC(F)F)cc2)n1,55,.,.,-,-
c1ccc(-c2ccccc2OCCCN2CCOCC2)cc1,-,-,-,-,-
COc1cc2c(cc1NC(=O)Nc1ccc(F)cc1)oc1ccccc12,60,-,-,-,-
CC1CC(C)CN(CC(C)(C)NS(=O)(=O)c2ccccc2)C1 (stereo unspecified),-,-,89,.,-
O=C(c1ccccc1)C(Nc1cccc([N+](=O)[O-])c1)c1ccccc1 (stereo unspecified),.,.,.,.,-
SMILES,T cruzi inh,DTT redox prof,L major viab,Lipid droplet,MPTP inh
COc1ccc(S(=O)(=O)N2CCC(C(=O)NCCN3CCOCC3)CC2)cc1,-,.,.,-,-
COc1ccc(Nc2ccc(N3C(=O)CCCC3=O)cc2[N+](=O)[O-])cc1OC,-,-,88,-,-
Cc1ccc(Nc2nc(Cl)nc(NC(C)(C)C)n2)cc1,-,.,.,-,-
CCN(CC)CCNc1nc2c(c(=O)[nH]c(=O)n2C)n1CC(O)COc1ccc(Cl)cc1Cl (stereo unspecified),-,-,92,.,-
CCCCN(C)S(=O)(=O)c1ccc(C(=O)Nc2nnc(-c3ccco3)o2)cc1,-,-,96,-,-
COc1ccc(-c2cc3c(=O)n(CC(=O)N4CCN(C)CC4)ncn3n2)cc1,-,.,.,-,-
O=C(C1CC1)N1N=C(c2ccc(Cl)cc2)CC1(O)C(F)(F)F (stereo unspecified),-,.,.,-,-
O=C(O)c1cn(-c2ccccc2)nc1-c1ccc(Cl)cc1,-,-,-,.,-
C[C@@H]1CN([C@H](C)CO)C(=O)Cc2cc(NC(=O)Cn3cnnn3)ccc2O[C@@H]1CN(C)Cc1ccc(Cl)c(Cl)c1,.,.,.,.,-
O=C(CSC1=NCCS1)N1N=C(c2cccs2)CC1c1ccc(F)cc1 (stereo unspecified),.,.,.,.,-
Cn1c(SCc2ccc(Cl)cc2)nnc1-c1ccc2nonc2c1,-,.,.,.,-
c1ccc(-c2nnc(OCCN3CCOCC3)c3ccccc23)cc1,-,-,83.2,-,-
Cc1ccc(CN=c2c([N+](=O)[O-])nn(-c3ccc4c(c3)OCCO4)n2O)cc1,-,-,98,-,-
CCOC(=O)c1sc(Nc2nc3cc4c(cc3s2)OCO4)cc1C,-,-,-,-,-
CNc1snc(C)c1C(=O)OCC(=O)NCc1ccccc1OC,.,.,.,.,-
COc1ccc(Cl)cc1NC(=O)CN1CCc2ccccc21,-,-,-,-,-
CCOC(=O)C1(C)CCCN(C(=O)c2ccc(OC(F)F)cc2)C1 (stereo unspecified),.,.,.,.,-
O=C(CNC(=O)c1ccc(S(=O)(=O)N2CCCC2)cc1)N/N=C/c1ccc(F)cc1,-,-,55,-,-
Cc1ccc(CN2CCN(Cc3ccc4cc(F)ccc4n3)CC2CCO)o1 (stereo unspecified),-,-,80,-,-
Cc1ccc(C(=O)N2CCN(c3ccc([N+](=O)[O-])c(N4CCOCC4)c3)CC2)cc1,-,-,-,-,-
CCOC(=O)c1sc2ccccc2c1NC(=O)c1coc2ccccc2c1=O,-,-,58.2,-,-
COc1ccc(OC)c(NC(=S)N2CCN(C/C=C/c3ccccc3)CC2)c1,-,-,-,-,-
O=C(Nc1ccccn1)C1CCCN1S(=O)(=O)c1ccc(Cl)cc1 (stereo unspecified),-,.,.,-,-
CCC(C(=O)NCCc1ccc(OC)cc1OC)n1nc(C)n2c(cc3occc32)c1=O (stereo unspecified),-,.,.,-,-
Cc1ccc(-c2csc(=Nc3cccnc3)n2CCCn2ccnc2)cc1C,64,-,95,-,-
SMILES,T cruzi inh,DTT redox prof,L major viab,Lipid droplet,MPTP inh
CSc1ncccc1C(=O)N1CCCC(N2CCN(c3ccccc3C)CC2)C1 (stereo unspecified),.,.,.,.,-
CCOc1cc(CNCc2cccs2)cc(Br)c1OC,-,-,-,.,-
Nc1ccn([C@@H]2O[C@H](CNCC3=CCOc4ccc(O)cc43)[C@@H](O)[C@H]2O)c(=O)n1,.,.,.,.,-
Cc1ccc(S(=O)(=O)c2ccc([N+](=O)[O-])cn2)cc1,67.4,.,.,-,-
OC1CCN(Cc2cccc(Oc3ccccc3)c2)CC1,68,-,100,.,-
CN1C(=O)/C(=C\C(=O)c2cccs2)c2ccccc21,-,-,100,-,-
